Converted amounts (≈) assume the structure as drawn. “Also recorded” adds a separate entry of the source.
How the values were obtained:
[1] = Plasma pharmacokinetics after single oral dose; assay type: in vivo, healthy men; details: for Tmax / half-life: male, human, plasma; for Tmax: Median tmax
In short: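 After a fast of at least 10 h, single oral tablets were given semirecumbent with 240 mL water (part 1: 1–225 mg; part 2: 10, 50 mg). Plasma was assayed by validated LC-MS/MS over 1–1000 ng/mL (LLOQ 1 ng/mL). Noncompartmental analysis used actual times. Cmax and tmax were taken by inspection, t1/2 = 0.693/λz, CL/F = dose/AUC∞, and Vz/F = D/(λz × AUC∞).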

[2] = Urinary excretion and renal clearance; assay type: in vivo, healthy men
In short: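 Samples were assayed by LC-MS/MS over 5–1000 ng/mL (LLOQ 5 ng/mL). Excreted amount = urine volume × concentration, % of dose = Ae/dose × 100, and renal clearance = Ae/AUC.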

[3] = test system: naïve and UVB-sensitized skin; assay: Sensory testing part 2 on naïve and UVB-sensitized skin; assay type: in vivo, healthy men
In short: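 In the part 2 crossover (oral 10 or 50 mg, or placebo), minimal erythema dose was first found with graded UVB on the lower back. Three times that dose was then given to the volar forearm. Warm detection, heat pain detection, heat pain tolerance, mechanical pain threshold and allodynia were tested on UVB-treated and naïve skin. Times were predose, 4, 8, 24, 72, 120 and 144 h, and follow-up, to a 52 °C maximum.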

capsaicin-induced flare = assay: Capsaicin-induced flare area and intensity in humans; assay type: in vivo, healthy men
In short: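 Part 2 was a double-blind, 3-way crossover of single oral test compound (10 or 50 mg) or placebo tablets after an overnight fast. Capsaicin cream (0.075% w/w) stayed on the forearm for 30 min. Laser Doppler scans were taken before and after, at predose, 4 h and 144 h postdose. Flare area counted pixels with flux above the 95th percentile (mean + 2 SD) of baseline. Intensity was taken as relative flux.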

[4] = Oral body temperature and Emax model vs plasma concentration; assay type: in vivo, healthy men; details: for Mean maximum body temperature: part 2
In short: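 Oral temperature was recorded as a safety measure in healthy men after single oral tablet doses (part 1: 1–225 mg; part 2: 10, 50 mg, placebo). The maximum value was summarised per dose. An Emax model with baseline effect E0, Emax and EC50 related body temperature to plasma concentration of the test compound.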

QTcF interval = assay type: in vivo, healthy men
human TRPV1 receptors = details: cited from earlier work
[5] = test system: complete Freund's adjuvant–evoked thermal hyperalgesia; details: rat; cited from earlier work
[6] = part 1, vs plasma concentration

SMILES: CC(C)(O)c1ccccc1-c1ccc2[nH]c(/C=C/c3ccc(C(F)(F)F)cc3)nc2c1 [JNJ-39439335, trans-2-(2-{2-[2-(4-Trifluoromethyl-phenyl)-vinyl]-1H-benzimidazol-5-yl}-phenyl)-propan-2-ol]
- Dose proportionality of exposure (Cmax, AUC∞) ([1]; doses of 1 to 225 mg): less than dose-proportional increase in exposure
- Tmax ([1]; oral, 50 mg, part 2, 10 and 50 mg, tablet, fasted): ~3 h
- half-life ([1]; oral, Mean elimination half-life, part 1, doses of 1 to 225 mg): 29.9 to 85.9 h
- Tmax ([1]; oral, across the dose range administered (discussion)): 2 to 4.5 h
- Tmax ([1]; oral, part 1, doses of 1 to 225 mg, tablet, fasted): 2.02 to 4.44 h
- half-life ([1]; po, Terminal phase half-life, single oral doses): 30 to 86 h
- Renal clearance ([2]; in vivo): negligible
- Concentrations in urine ([2]; lower limit of quantification 5 ng/mL): below the quantification limit
- HPD threshold, HPT, and warm detection threshold ([3]; naïve and UVB-sensitized skin, 10 and 50 mg): dose-dependent increase
- Mechanical pain detection threshold ([3]; naïve skin or UVB-sensitized skin): no clear treatment or dose-related effects
- Plasma concentration at which most participants detected warmth before 52°C ([3]; warm detection threshold): < 200 ng/mL
- Plasma concentration giving maximum effect on flare area and flare intensity (capsaicin-induced flare; 4-hour postdose): ≥ 90 ng/mL
- Plasma concentration giving maximum effect on flare area and flare intensity (capsaicin-induced flare; 144-hour postdose): > 5 ng/mL
- Capsaicin-induced flare intensity and flare area (capsaicin-induced flare; part 2, 10 and 50 mg, 4- and 144-hour postdose): dose-related reduction
- Capsaicin-induced flare area and flare intensity (capsaicin-induced flare; part 2, 50-mg dose, 144 hours postdose): complete blocking; also recorded: completely blocked
- EC50 ([4]; Homo sapiens, po, read-out: EC50, body temperature Emax model): 0.0327 µg/mL (≈ 0.0774 µM)
- Participants with body temperature ≥39°C ([4]; part 1, 120-mg, approximately 11-hour postdose): 1 participant
- E0, body temperature Emax model [4, 6]: 36.6 °C
- Emax, body temperature Emax model [4, 6]: 37.6 °C
- Mean maximum body temperature ([4]; 10 mg): 37.9 °C
- Mean maximum body temperature ([4]; 50 mg): 38.0 °C
- Participants with increase in QTcF of >30 milliseconds or QTcF >450 milliseconds (QTcF interval; either part of the study): No participant
- Participants with QTcF interval shortening of >30 milliseconds vs baseline (QTcF interval; part 1, 10 mg dose group): 2 n
- Participants with QTcF interval shortening of >30 milliseconds vs baseline (QTcF interval; part 1, 15 mg dose group): 3 n
- Participants with QTcF interval shortening of >30 milliseconds vs baseline (QTcF interval; part 1, 120 mg dose group): 2 n
- Participants with QTcF interval shortening of >30 milliseconds vs baseline (QTcF interval; part 1, 225 mg dose group): 2 n
- Participants with QTcF interval shortening of >30 milliseconds vs baseline (QTcF interval; part 1, all JNJ-39439335 doses): 9 participants
- Participants with QTcF interval shortening of >30 milliseconds vs baseline (QTcF interval; part 2, 50 mg): 4 participants
- IC50 (human TRPV1 receptors): 4.7 nM
- Complete Freund's adjuvant–evoked thermal hyperalgesia [5]: significantly attenuated
